Data published in ChEMBL document CHEMBL1133633, “Anti-Helicobacter pylori agents. 4. 2-(Substituted guanidino)-4-phenylthiazoles and some structurally rigid derivatives” (2000).
Converted amounts (≈) assume the structure as drawn.

Assays:
[1] = tested on: Helicobacter pylori; test: The lowest drug concentration that inhibited macroscopic colonial growth against Helicobacter pylori; Value ranges from 3.13-12.5; assay type: functional
How it was run: (§1)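 Agar dilution. Strains were precultured 3 days at 37 °C on Brucella agar with 3% horse serum and 2% starch, then suspended in buffered saline to McFarland No. 1. A 10²-fold dilution was spotted by multipoint replicator onto Brucella agar with 7% lysed horse blood carrying serial 2-fold drug dilutions. Plates were incubated 3 days at 37 °C under 10% CO₂. MIC is the lowest concentration preventing macroscopic colonial growth. Mean and range come from 10 strains: 8001, 8003, 8004, 8007, 8008, 8009, 8011, 9005, FP1530 and FP1532.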

[2] = species on record: Cavia porcellus; test: Inhibition of histamine stimulated chronotropic response in isolated guinea pig right atrium (1*10e-6 g/mL); assay type: functional, Cardiac atrium
How it was run: (§2)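 Guinea pig right atrial strip, under 0.3-0.6 g initial tension in Tyrode solution at 30 °C, gassed with 95% O₂-5% CO₂; beating rate recorded by transducer. Histamine hydrochloride (1 × 10^-6 g/mL) raised rate. Test compound (1 × 10^-6 g/mL) was added 30 min after histamine washout. Percent inhibition compares histamine-induced rate increases before and 30 min after dosing.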

[3] = tested on: Helicobacter pylori; test: The lowest drug concentration that inhibited macroscopic colonial growth against Helicobacter pylori; value ranges from 0.00625-0.05; assay type: functional; how it was run: as §1
[4] = tested on: Rattus norvegicus; test: Inhibition of histamine stimulated gastric acid secretion in lumen perfused stomach of anesthetized rats (1 mg/kg iv); assay type: functional
How it was run: (§3)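 Male Sprague-Dawley rats (~250 g), fasted 24 h, anesthetized with urethane 1.25 g/kg ip. The opened stomach was lumen-perfused with saline, and the perfusate was titrated with 25 mM NaOH by autotitrator. Inhibition of histamine-stimulated acid output was measured after 1 mg/kg iv dosing; n = 2.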

[5] = tested on: Helicobacter pylori; test: The lowest drug concentration that inhibited macroscopic colonial growth against Helicobacter pylori.; assay type: functional; how it was run: as §1
[6] = tested on: Bacteroides fragilis; test: Antimicrobial activity was measured against Bacteroides fragilis organism.; assay type: functional
[7] = tested on: Clostridium perfringens; test: Antimicrobial activity was measured against Clostridium perfringens organism; assay type: functional
[8] = tested on: Campylobacter jejuni; test: Antimicrobial activity was measured against Campylobacter jejuni organism.; assay type: functional
[9] = tested on: Helicobacter pylori; test: Antimicrobial activity was measured against Helicobacter pylori organism. Value ranges from (0.2-0.39); assay type: functional; how it was run: as §1
[10] = tested on: Helicobacter pylori; test: The lowest drug concentration that inhibited macroscopic colonial growth against Helicobacter pylori; value ranges from 0.2-0.39; assay type: functional; how it was run: as §1
[11] = tested on: Neisseria gonorrhoeae; test: Antimicrobial activity was measured against Neisseria gonorrhoeae organism; assay type: functional
[12] = tested on: Neisseria meningitidis; test: Antimicrobial activity was measured against Neisseria meningitidis organism.; assay type: functional
[13] = tested on: Clostridioides difficile; test: Antimicrobial activity was measured against Clostridium difficile organism.; assay type: functional
[14] = tested on: Helicobacter pylori; test: The lowest drug concentration that inhibited macroscopic colonial growth against Helicobacter pylori; Value ranges from 6.25-50; assay type: functional; how it was run: as §1
[15] = tested on: Helicobacter pylori; test: The lowest drug concentration that inhibited macroscopic colonial growth against Helicobacter pylori; value ranges from 6.25-25; assay type: functional; how it was run: as §1
[16] = tested on: Helicobacter pylori; test: The lowest drug concentration that inhibited macroscopic colonial growth against Helicobacter pylori; value ranges from 12.5-50; assay type: functional; how it was run: as §1
[17] = tested on: Helicobacter pylori; test: The lowest drug concentration that inhibited macroscopic colonial growth against Helicobacter pylori; Value ranges from 25-100; assay type: functional; how it was run: as §1
[18] = tested on: Helicobacter pylori; test: The lowest drug concentration that inhibited macroscopic colonial growth against Helicobacter pylori; Value ranges from 0.1-0.39; assay type: functional; how it was run: as §1
[19] = species on record: Cavia porcellus; test: Inhibition of histamine stimulated chronotropic response in isolated guinea pig right atrium; assay type: functional, Cardiac atrium; how it was run: as §2
[20] = tested on: Helicobacter pylori; test: The lowest drug concentration that inhibited macroscopic colonial growth against Helicobacter pylori; value ranges from 1.56-3.13; assay type: functional; how it was run: as §1
[21] = tested on: Helicobacter pylori; test: The lowest drug concentration that inhibited macroscopic colonial growth against Helicobacter pylori; value ranges from 0.2-0.78; assay type: functional; how it was run: as §1
[22] = species on record: Cavia porcellus; test: Inhibition of histamine stimulated chronotropic response in isolated guinea pig right atrium (1x 10e-6 g/mL); assay type: functional, Cardiac atrium; how it was run: as §2
[23] = tested on: Rattus norvegicus; test: Inhibition of histamine stimulated gastric acid secretion in lumen perfused stomach of anesthetized rat (1 mg/kg iv); assay type: functional; how it was run: as §3
[24] = tested on: Helicobacter pylori; test: The lowest drug concentration that inhibited macroscopic colonial growth against Helicobacter pylori; value ranges from 12.5-100; assay type: functional; how it was run: as §1

`CCCC/N=C(\N)Nc1nc2c(s1)CCOc1ccc(CNC(C)=O)cc1-2` was tested, and the MIC [1] was 7.7 µg/mL (≈ 19.9 µM).
`CC(=O)NCc1cccc(-c2csc(NC(=N)NCc3ccccc3)n2)c1` gave an Inhibition [2] of 77%, an MIC [3] of 0.025 µg/mL (≈ 0.0659 µM) and an Inhibition [4] of 50%.
For `CC(=O)NCc1cccc2c1OCCc1sc(N=C(N)N)nc1-2`, the MIC [5] was > 100 µg/mL.
`COCC/N=C(\N)Nc1nc(-c2cccc(CNC(C)=O)c2)cs1` was tested, and the MIC [6] was > 100 µg/mL, the MIC [7] was > 100 µg/mL and the MIC [8] was > 100 µg/mL. The Inhibition [2] was 83%, the MIC [9] was 0.32 µg/mL (≈ 0.921 µM) and the MIC [10] was 0.32 µg/mL (≈ 0.921 µM). The MIC [11] was > 100 µg/mL, the MIC [12] was > 100 µg/mL and the Inhibition [4] was 87%. The MIC [13] was > 100 µg/mL.
`CC(=O)NCc1ccc(-c2csc(N=C(N)N)n2)cc1` was tested, and the MIC [5] was > 100 µg/mL.
With `CC(=O)NCc1cccc(-c2csc(N=C(N)N)n2)c1` the MIC [5] was 16.5 µg/mL (≈ 57 µM).
Compound `CCCC/N=C(\N)Nc1nc2c(s1)CSc1ccc(CNC(C)=O)cc1-2` has an MIC [14] of 22 µg/mL (≈ 56.5 µM).
`CC(=O)NCc1cccc(-c2csc(NC(=N)NCCC#N)n2)c1` showed an MIC [15] of 19.3 µg/mL (≈ 56.4 µM).
`CC/N=C(\N)Nc1nc(-c2cccc(CNC(C)=O)c2)cs1` showed an MIC [5] of 3.6 µg/mL (≈ 11.3 µM).
In the case of `CCO/N=C(\N)Nc1nc(-c2cccc(CNC(C)=O)c2)cs1`, the MIC [16] was 29 µg/mL (≈ 87 µM).
In the case of `CC(=O)NCc1ccc2c(c1)-c1nc(N=C(N)N)sc1CO2`, the MIC [17] was 62 µg/mL (≈ 195 µM).
Compound `CCCC/N=C(\N)Nc1nc(-c2cccc(CNC(C)=O)c2)cs1` has an MIC [18] of 0.22 µg/mL (≈ 0.637 µM), an Inhibition [4] of 74% and an Inhibition [19] of 84%.
`CC(=O)NCc1cccc(-c2csc(NC(=N)NCCC(c3ccccc3)c3ccccc3)n2)c1` was tested, and the MIC [20] was 2.5 µg/mL (≈ 5.17 µM).
For `CC(=O)NCc1cccc(-c2csc(NC(=N)Nc3ccccc3)n2)c1`, the Inhibition [2] was 23%, the MIC [21] was 0.52 µg/mL (≈ 1.42 µM) and the Inhibition [4] was 24%.
`COc1ccccc1CC/N=C(\N)Nc1nc2c(s1)CCOc1ccc(CNC(C)=O)cc1-2` was tested, and the MIC [14] was 18.9 µg/mL (≈ 40.6 µM).
With `CC(=O)Nc1ccc2c(c1)-c1nc(N=C(N)N)sc1CS2` the MIC [5] was > 100 µg/mL.
For `CC(=O)NCc1cccc(-c2csc(NC(=N)NCCCc3ccccc3)n2)c1`, the Inhibition [22] was 35%, the MIC [21] was 0.39 µg/mL (≈ 0.957 µM) and the Inhibition [23] was 57%.
`CC(=O)NCc1cccc(-c2csc(N/C(N)=N/CCN(C)C)n2)c1` gave an MIC [24] of 57 µg/mL (≈ 158 µM).
